Source: ChEMBL document CHEMBL1124711, “Design and synthesis of 14 alpha-methyl-15-aza-D-homosterols as novel antimycotics” (1990)
Values after ≈ are worked out from the molar mass of the structure shown.

Legend:
[1] = test system: Candida albicans; experiment: Minimum fungicidal concentration was determined against Candida albicans 3153A strain; assay type: functional
In short: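 Fungicidal endpoint: lowest drug concentration whose subcultures were negative or grew fewer than three colonies.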

[2] = test system: Candida albicans; experiment: Minimum inhibitory concentration was determined against Candida albicans 3153A strain; assay type: functional
[3] = test system: Mus musculus; experiment: The number of survivors/total infected at day 14 was determined after (ip) administration of 2 mg/kg in Candida albicans infected mice; 4/10; assay type: functional
[4] = test system: Mus musculus; experiment: The number of survivors/total infected at day 14 was determined after (ip) administration of 2 mg/kg in Candida albicans infected mice; 6/10; assay type: functional
[5] = test system: Mus musculus; experiment: The number of survivors/total infected at day 14 was determined after (ip) administration of 1 mg/kg in Candida albicans infected mice; 10/10
[6] = Candida albicans, read-out: MFC
[7] = Candida albicans, read-out: MIC

SMILES	MFC [1] [µg/mL]	MFC [1, 6] [µg/mL]	MIC [2] [µg/mL]	MIC [2, 7] [µg/mL]	No. of survivors [3]	No. of survivors [4]	No. of survivors [5]
CC(C)CCC[C@@H](C)C1CCN[C@@]2(C)C3=C(CC[C@]12C)[C@@]1(C)CC[C@H](O)CC1CC3 (stereo partly drawn)	6.3 (≈ 15.2 µM)	6.3 (≈ 15.2 µM)	3.1 (≈ 7.46 µM)	3.1 (≈ 7.46 µM)	4		
CC(C)[C@@H](C)/C=C/[C@@H](C)C1CCN[C@@]2(C)C3=CCC4C(C)(C)[C@@H](O)CC[C@]4(C)C3CC[C@]12C (stereo partly drawn)	6.3 (≈ 13.8 µM)	6.3 (≈ 13.8 µM)	1.6 (≈ 3.51 µM)	1.6 (≈ 3.51 µM)			
CC(C)CCC[C@@H](C)C1CC(=O)N[C@@]2(C)C3=CCC4C[C@@H](O)CC[C@]4(C)C3CC[C@]12C (stereo partly drawn)				> 100			
CC(C)[C@@H](C)/C=C/[C@@H](C)C1CCN[C@@]2(C)C3=CCC4C[C@@H](O)CC[C@]4(C)C3CC[C@]12C (stereo partly drawn)	6.3 (≈ 14.7 µM)	6.3 (≈ 14.7 µM)	0.8 (≈ 1.87 µM)	0.8 (≈ 1.87 µM)			
CC(C)CCC[C@@H](C)C1CCN[C@@]2(C)C3=CCC4C[C@@H](O)CC[C@]4(C)C3CC[C@]12C (stereo partly drawn)	6.3 (≈ 15.2 µM)	6.3 (≈ 15.2 µM)	1.6 (≈ 3.85 µM)	1.6 (≈ 3.85 µM)		6	
CC(C)CCC[C@@H](C)C1CCN[C@@]2(C)C3=CCC4C(C)(C)[C@@H](O)CC[C@]4(C)C3CC[C@]12C (stereo partly drawn)	3.1 (≈ 6.99 µM)	3.1 (≈ 6.99 µM)	1.6 (≈ 3.61 µM)	1.6 (≈ 3.61 µM)			
C[C@@H]1[C@H](O)[C@@H](C)/C=C/C=C/C=C/C=C/C=C/C=C/C=C/[C@H](O[C@@H]2O[C@H](C)[C@@H](O)[C@H](N)[C@@H]2O)C[C@@H]2O[C@](O)(C[C@@H](O)C[C@@H](O)[C@H](O)CC[C@@H](O)C[C@@H](O)CC(=O)O[C@H]1C)C[C@H](O)[C@H]2C(=O)O [AMPHOTERICIN B]			0.16 (≈ 0.173 µM)	0.16 (≈ 0.173 µM)			10
OC(Cn1cncn1)(Cn1cncn1)c1ccc(F)cc1F [FLUCONAZOLE]			0.8 (≈ 2.61 µM)	0.8 (≈ 2.61 µM)			
